Screening results deposited in PubChem by several laboratories.
IMP-1 inhibitor: inhibitors of Pseudomonas aeruginosa IMP-1 metallo-beta-lactamase; inhibition, % at 5.6 µM; 0.45% of 290,000 active; AID 1556; purified IMP-1, nitrocefin hydrolysis, epi-absorbance fluorescence;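 active = inhibition above the mean plus 3 SD of all compounds in the same screening run, cut at about 4.5% in these data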;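 note: 0% = IMP-1 with DMSO and 100% = DMSO wells lacking enzyme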
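system = purified recombinant IMP-1 beta-lactamase | amount = 0.2 nM IMP-1, as dispensed | medium = HEPES buffer pH 7.1 with ZnSO4 and Brij 35 | times = 25 °C, 15 min preincubation, 25 min reaction | detection = plate fluorescence quenching by hydrolysis product, ex 480/em 530 nm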
VIM-2 inhibitor: inhibitors of Pseudomonas aeruginosa VIM-2 metallo-beta-lactamase | 0.89% of 290,000 active | inhibition, % at 5.6 µM | purified VIM-2, nitrocefin hydrolysis, epi-absorbance fluorescence;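 active = inhibition above the mean of all tested compounds plus 3 SD, cutoff set per screening run, cut at about 7.5% in these data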;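 note: red hydrolysis product quenches plate fluorescence so inhibitors raise well fluorescence; 0% = enzyme with DMSO and 100% = DMSO without enzyme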
CR mimetic SO: lowers age-related superoxide in aged yeast cells; S. cerevisiae aged cells, superoxide DHE fluorescence; active compounds read low; superoxide response (% of plate mean), % at 10 µM; 0.18% of 330,000 active;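 active = superoxide response under a set limit, about three screen SD below normal, cut at about 65% in these data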;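 note: yeast aged for seven days with compound at 30 °C before DHE staining; 100% = average MFI of all compound-treated wells on the plate with controls excluded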
PvdQ acylase: P. aeruginosa PvdQ acylase inhibition; purified PvdQ acylase, fluorescence plate reader; inhibition, % at 10 µM; AID 488965; 0.063% of 340,000 active; in the data active = inhibition above about 30%, passing the limit was not always enough;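 note: 0% = vehicle neutral wells and 100% = reference inhibitor wells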
PHOSPHO1 block: blocks human PHOSPHO1 phosphatase activity | Q8TCT1 | recombinant PHOSPHO1, absorbance phosphatase assay | inhibition, % at 13.3 µM | 1.1% of 290,000 active | AID 1565; in the data active = inhibition above about 60%
Target sequence (Q8TCT1 whole entry, looked up): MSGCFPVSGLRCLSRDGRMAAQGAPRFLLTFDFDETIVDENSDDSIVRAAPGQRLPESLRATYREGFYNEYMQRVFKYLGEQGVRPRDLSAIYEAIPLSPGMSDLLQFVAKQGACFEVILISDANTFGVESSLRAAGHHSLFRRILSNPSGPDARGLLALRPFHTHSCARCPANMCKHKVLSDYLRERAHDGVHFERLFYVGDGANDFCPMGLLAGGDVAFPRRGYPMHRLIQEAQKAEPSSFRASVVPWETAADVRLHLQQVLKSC
* marks the source's active call; other numbers are inactive results; . = not tested or not shown. Most compounds without a hit are left out; they make up all but 2.2% or so of the library.

SMILES	IMP-1 inhibitor	VIM-2 inhibitor	CR mimetic SO	PvdQ acylase	PHOSPHO1 block
CCOC(=O)c1c(C)[nH]c(C(=O)N/N=C/c2ccc(OC)c(OC)c2)c1C	-1.9	-4.0	122.5	-12.3	75.4*
Cc1cc2[nH]c3c4ccccc4nc(C)c3c2cc1C	.	.	.	-16.1	.
CCCc1cc(=O)[nH]c(SCC(=O)N(C)C2CCCCC2)n1	.	.	83.5	10.3	.
COc1cc(CC(=O)N2CCN(C(=O)C3CCCO3)CC2)cc(OC)c1OC (stereo not drawn)	.	.	80.4	-19.1	.
CC1CC(=O)Nc2ccccc2N1C(=O)Cn1cnc2ccccc2c1=O (stereo not drawn)	.	.	103.2	-9.1	.
COc1ccc(N)c2c1C(=O)c1ccccc1C2=O	-3.1	7.2	106.0	13.7	3.1
CCOC(=O)CSc1ncnc2c1sc1nc(N3CCOCC3)c3c(c12)CCCC3	1.9	0.1	109.5	-14.0	9.4
CCOC(=O)C1(C(=O)OCC)NC(=O)CC1CC(C)C (stereo not drawn)	.	.	.	-12.4	.
CCOCCCNc1c2c(nc3cc(-c4ccc(F)cc4)nn13)CCC2	-0.9	-1.1	84.8	6.1	-7.7
OCCN1CCN(c2ncnc3c2sc2nc(N4CCOCC4)c4c(c23)CCC4)CC1	0.3	9.9*	98.1	-3.9	10.7
CC(C)[C@H](NC(=O)C1CCN(C(=O)[C@H](Cc2ccccc2)NC(=O)OC(C)(C)C)CC1)C(=O)O	0.3	-2.8	90.1	8.3	60.6*
Oc1ccc(-c2n[nH]c(=S)n2Cc2ccccc2)cc1	-1.7	10.9*	98.6	-18.2	2.9
CCN1CCN(S(=O)(=O)c2ccc(Cl)c(C(=O)NCc3nc4ccccc4[nH]3)c2)CC1	.	.	88.7	-14.2	.
O=C(O)CSc1c(-c2ccccc2)c2cc(Cl)ccc2[nH]c1=O	-2.6	-1.2	95.7	9.4	-11.4
O=C(O)Cn1nc2c3c(cccc3c1=O)-c1ccccc1-2	-3.6	7.8*	79.8	8.2	1.1
O=C1N=C(c2ccccc2)S/C1=C\c1cccs1	-5.9	-3.9	129.7	-9.4	95.4*
CCn1nc(NS(=O)(=O)c2ccc(NC(C)=O)cc2)c2cc3ccccc3nc21	-2.6	-3.7	102.8	-11.5	64.7*
C[C@H](CO)N1C[C@H](C)[C@@H](CN(C)Cc2ccccc2)Oc2c(NS(=O)(=O)c3cn(C)cn3)cccc2C1=O	.	.	141.0	10.0	.
COc1ccc(-c2cn3cc(C)ccc3n2)cc1F	-4.6	-1.6	74.7	58.7*	23.4
N#Cc1c(Cc2cccc3ccccc23)nn(CCO)c1N	.	.	113.7	13.5	.
CSc1nc(SCCN(C)C)c2c3c(sc2n1)COC(C)(C)C3	-1.7	8.9*	93.6	-10.9	-8.1
C[C@]12c3[nH]c4ccc(Cl)cc4c3CCN1C(=O)[C@@H](CC(=O)NCc1ccco1)C[C@@H]2C(=O)N1CCCCC1	.	.	106.4	-12.2	.
Cc1ccc(NC(=O)CCc2c(C)nc3ncnn3c2C)nc1	5.2*	1.4	86.0	-12.1	2.3
O=C(Nc1ccnn1C1CCN(Cc2ccccc2OC(F)F)CC1)c1cccnc1	-1.6	-1.4	92.1	13.0	29.0
O=C(CSc1ccc(-c2cccnc2)nn1)Nc1ccc(F)cc1F	-0.8	-2.2	90.9	-4.3	27.4
SMILES	IMP-1 inhibitor	VIM-2 inhibitor	CR mimetic SO	PvdQ acylase	PHOSPHO1 block
CCn1c(-c2cc(-c3cc(OC)ccc3OC)nc3ccccc23)n[nH]c1=S	-4.9	-3.8	78.5	-9.4	90.2*
S=P(c1ccc(N2CCOCC2)cc1N1CCOCC1)(N1CCOCC1)N1CCOCC1	.	.	.	-8.1	85.4*
CC[C@@]1(C(=O)OC)N[C@H](CN(C)C(=O)Nc2ccc(OC)cc2)[C@@H]2C(=O)N(Cc3ccccc3)C(=O)[C@@H]21	.	.	94.6	1.6	.
O=C(CSc1nnc2c(n1)[nH]c1ccccc12)Nc1ccc2c(c1)OCO2	-3.4	-5.4	90.3	-0.5	78.5*
COc1cccc2c1C(=O)c1ccc3ccccc3c1C2=O	12.7*	1.5	102.1	-10.6	86.8*
COc1ccc(-c2c(C)nn3c(Cl)c(C)c(C)nc23)cc1	-0.8	8.7*	97.9	-3.2	28.7
O=C(C1CCCO1)N1CCN(Cc2c(O)ccc3ccccc23)CC1 (stereo not drawn)	-2.4	-2.4	108.0	-12.9	104.3*
CCc1nccn1CCC(=O)NC1CC(C)(C)Cc2c1cnn2-c1cccc(F)c1 (stereo not drawn)	-2.0	-1.7	103.4	-18.0	28.7
O=C(CN1CCCc2ccccc21)N/N=C/c1c(O)ccc2ccccc12	-3.8	-3.7	93.7	5.3	-6.2
O=S1(=O)N=C(Nc2nncs2)c2ccccc21	-5.2	-2.4	112.4	1.2	97.4*
COc1ccc(-c2csc(NC(=O)c3ccc(S(C)(=O)=O)cc3)n2)cc1	5.6*	-0.9	97.4	4.0	29.5
CCC(=O)N1CCN(c2ccc(NC(=O)c3ccccc3)cc2)CC1	-1.9	-1.7	88.7	-7.1	62.9*
CCOC(=O)CNC(=O)C1CCC(CNS(=O)(=O)c2cccc3nsnc23)CC1 (stereo not drawn)	1.9	-0.8	103.9	13.1	64.9*
O=C(O)CSc1ncnc2c1sc1nc(-c3ccccc3)c3c(c12)CCC3	9.4*	-1.8	126.7	-7.8	32.2
Cc1cc(C(=O)CN2C(=O)NC(C)(c3ccccc3)C2=O)c(C)n1CC1CCCO1 (stereo not drawn)	-4.0	-3.1	89.4	-14.6	14.1
CCN(CC(=O)NCc1cccs1)C(=O)CCC(=O)c1ccc(F)cc1	.	.	116.9	-6.5	.
N#CC(C#N)=C1NC(N)=C(C#N)C(c2ccccc2)=C1C#N	22.7*	-1.7	113.6	-6.4	-102.1
O=C(OCCNc1nc(-c2ccccc2)nc2ccccc12)c1ccncc1	-5.1	9.6*	94.4	5.2	32.8
O=C(COC(=O)CNC(=O)c1ccc(Cl)c([N+](=O)[O-])c1)NC(=O)CN1CCCC1=O	.	.	118.6	0.6	.
Cc1cc(C)c2c(CN3CCN(Cc4ccccc4)CC3)cc(=O)oc2c1C	-1.4	9.8*	93.7	-7.3	31.6
Cn1nccc1C(=O)N1CCCC(N2CCN(Cc3ccc4c(c3)OCO4)CC2)C1 (stereo not drawn)	-3.6	-1.9	94.9	-9.9	61.0*
O=C(Cn1nnc(-c2cccs2)n1)NCc1ccco1	0.8	1.1	93.3	-4.4	64.2*
O=C1C2C(c3ccccc3)C=CC(c3ccccc3)C2C(=O)N1c1cccnc1 (stereo not drawn)	6.2*	1.2	80.1	-14.5	-3.8
COC(=O)c1ccc(NC(=O)c2ccc(C)cc2)o1	5.5*	-0.8	108.0	-13.8	18.3
CCc1nc(SCC(=O)N2CCN(C(=O)c3ccco3)CC2)c2c3c(sc2n1)CCCC3	-1.6	9.7*	113.9	-7.9	2.6
SMILES	IMP-1 inhibitor	VIM-2 inhibitor	CR mimetic SO	PvdQ acylase	PHOSPHO1 block
CCN(CC)CCSc1nnc2c3ccccc3n(CCc3ccccc3)c2n1	-2.8	11.4*	111.7	4.3	36.0
Nc1cccc2c1C(=O)N(C(=O)c1ccc(Cl)c(S(=O)(=O)N3CCCCCC3)c1)C2=O	4.8*	-2.1	114.2	11.5	11.8
CCCCN(CC)C(=O)Cn1ncc2c3ccccc3n(CCC)c2c1=O	-4.8	-2.8	97.7	-2.5	17.5
COC(=O)CSC1=C(C#N)C(c2ccc3c(c2)OCO3)C2=C(CCCC2=O)N1 (stereo not drawn)	-4.7	-3.0	103.9	3.3	66.4*
CCC(C)NC(=O)CSc1nc2ccc(N3CCOCC3)cc2c(=O)n1CCc1ccccc1 (stereo not drawn)	-2.5	-2.2	101.6	.	3.7
Cc1cc2[nH]c3c(c[n+](C)c4ccccc34)c2cc1C	10.6*	6.3	79.6	-19.8	-71.0
c1ccc(CCCNCCCn2cnc3c(OCc4ccccc4)ncnc32)cc1	.	.	.	-14.5	.
